The results in this text go back to PubChem BioAssay.

What is called inhibition is the change of the read-out against control, counted positive when it falls.

Calls of active or inactive are those of the source.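 Rule for the calls, unless noted: active = inhibition of the reporter signal at or above 50%; inactive = inhibition below 50%.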

Test [1] in a line: inhibitors of TNFa-induced NFkB p65 translocation, primary screen, imaging, HUVEC, MLSMR starter and 10KST1 sets (AID 438;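 active = inhibition above 20% together with a positive visual image hit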;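 note: compound added about 3h40 before a 20 min TNFalpha stimulation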;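 for inhibition: signal is the nuclear over cytoplasmic p65 intensity ratio per well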). Particulars: HUVEC TNFa-induced p65 nuclear translocation; cell count: measured here: nuclei count (cytotoxicity indicator), at 2.08 µM; inhibition: at 2 µM, stronger effect = higher value, 0% TNFa-plus-vehicle, 100% no-TNFa wells.
A short description of test [2]: inhibitors of mutant huntingtin aggregation, primary screen, imaging, exon1htt(103Q)mCFP cells, high-content imaging (AID 483;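 active = visual image review flags a hit and inhibition of aggregation exceeds 20%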;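 note: compound exposure lasted 3 days before fixation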;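 for nuclei count: percent of the per-plate median nuclei count of sample wells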). Particulars: exon1htt(103Q)mCFP cell line, aggregate imaging, at 2 µM; inhibition of aggregation: stronger effect = higher value; nuclei count: measured here: cell count, toxicity.
Test [3] can be described thus: inhibitors of E-selectin induction by TNFa, primary screen, imaging, HUVEC, immunofluorescence, MLSMR starter and 10KST1 sets (AID 487;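 active = visually confirmed hit in the image check and inhibition above 20%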;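 for inhibition: signal is fraction of cell area covered by stained E-selectin grains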;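 for nuclei count: 100% = median nuclei count of all wells on the same plate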). Particulars: HUVEC TNFalpha-induced E-selectin immunofluorescence imaging, at 2 µM; inhibition: stronger effect = higher value; nuclei count: measured here: cell number, toxicity.
The target in test [4] is Voltage-gated potassium channel subunit beta-2 (Rattus norvegicus) (UniProt P62483). Description: KvBeta enzyme negative modulators, primary screen, biochemical, NADPH fluorescence (AID 622;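 active = fluorescence slope higher than the sample average by over 3 SD, cut at about -0.22 in these data, passing the limit was not always enough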;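 note: slope of raw intensity against log time taken from 70 to 1610 s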). Conditions: recombinant KvBeta, 4-cyanobenzaldehyde reduction, at 10 µM, stronger effect = higher value.
Test [5] shares this target. Description: KvBeta positive modulators, primary screen, biochemical, NADPH fluorescence (AID 623;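 active = NADPH fluorescence slope more negative than the mean of all samples by about 3 SD, 99.7% confidence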;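 note: fluorescence intensity change per second fitted from 20 to 320 s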). Conditions: Recombinant KvBeta, NADPH fluorescence decrease slope, 10 min; at 10 µM; stronger effect = lower value.
In test [6] the target is Muscarinic acetylcholine receptor M4 (Homo sapiens) (UniProt P08173). The test is described as follows: compounds altering M4/GIRK thallium flux, either direction, primary screen, M4 allosteric agonist project, cell-based, HEK293 M4/GIRK, BTC-AM (AID 625;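 active = fluorescence slope after compound addition differing from the mean of all tested samples at 99.7% confidence, mostly higher but some lower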;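 note: thallium influx through GIRK channels coupled to M4 in HEK293 cells with BTC-AM dye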). Particulars: at 10 µM, actives lie on both sides. In outline:
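Material – HEK293 cells with M4 receptor and GIRK channels · Buffer or medium – pH 7.3 thallium assay buffer · Doses – one dose, 10 µM final · Timing – cells overnight at 37 °C, BTC-AM loading 1 h, reads 2 min total · Measured by – kinetic fluorescence with BTC-AM dye · Controls – carbachol and DMSO controls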

A short description of test [7]: inhibitors of Sendai virus-induced IRF3 signaling, primary screen, TLR/RLR signaling modifier project, cell-based, Sendai virus stimulus, luciferase, 10K MLSCN set (AID 602276;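 active = inhibition at or above 50% at 10 µM; inactive = inhibition below 50%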;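 note: firefly luciferase from ISG56 promoter only with Renilla not read in this screen; 0% = Sendai virus plus DMSO and 100% = medium plus DMSO without virus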). Conditions: HEK293 RL24 IRF3 luciferase reporter, at 10 µM, stronger effect = higher value. Background: Reporter assays use an easily measured gene product as a stand-in for the process of interest.
A short description of test [8]: inhibitors of poly I:C-induced TLR3 signaling, primary screen, cell-based, poly I:C stimulus, luciferase, 10K MLSCN set (AID 602277). Particulars: HEK293-TLR3 RL24 IRF3 luciferase reporter, at 10 µM, stronger effect = higher value.

Voltage-gated potassium channel subunit beta-2 (Rattus norvegicus), sequence (P62483 whole entry, looked up): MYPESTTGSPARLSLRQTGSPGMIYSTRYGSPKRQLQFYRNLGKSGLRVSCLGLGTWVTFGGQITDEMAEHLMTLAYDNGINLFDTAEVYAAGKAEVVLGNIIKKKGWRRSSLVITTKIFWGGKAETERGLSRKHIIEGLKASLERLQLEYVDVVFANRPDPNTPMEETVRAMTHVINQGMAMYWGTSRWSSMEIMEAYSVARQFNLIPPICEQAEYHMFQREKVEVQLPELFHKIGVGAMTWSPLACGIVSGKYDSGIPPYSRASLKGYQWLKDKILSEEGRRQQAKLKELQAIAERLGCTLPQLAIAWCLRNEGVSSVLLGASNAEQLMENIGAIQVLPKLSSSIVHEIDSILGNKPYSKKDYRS
Muscarinic acetylcholine receptor M4 (Homo sapiens), sequence (P08173 whole entry, looked up): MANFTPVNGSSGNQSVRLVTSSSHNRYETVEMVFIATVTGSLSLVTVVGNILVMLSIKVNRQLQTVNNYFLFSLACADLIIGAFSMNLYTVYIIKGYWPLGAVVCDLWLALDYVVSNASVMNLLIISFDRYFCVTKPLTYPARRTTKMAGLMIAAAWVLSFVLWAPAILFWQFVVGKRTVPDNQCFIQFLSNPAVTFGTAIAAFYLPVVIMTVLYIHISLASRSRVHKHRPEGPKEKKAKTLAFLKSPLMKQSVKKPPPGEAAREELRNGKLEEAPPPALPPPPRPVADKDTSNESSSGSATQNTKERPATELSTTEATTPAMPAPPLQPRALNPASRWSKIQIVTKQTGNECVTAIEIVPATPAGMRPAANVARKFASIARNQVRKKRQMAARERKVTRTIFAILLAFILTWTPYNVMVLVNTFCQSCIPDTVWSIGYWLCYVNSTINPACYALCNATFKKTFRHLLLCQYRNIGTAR

As to `COc1ccccc1-c1c(C)nn2c(C)c(C(C)=O)cnc12`, the cell count in test [1] was found to be 768. The inhibition in test [1] is -0.8% (inactive); in test [3], 96.7% (active); in test [7] it was 17.1% (inactive); in test [8], 14.2% (inactive). In addition, in test [2], the inhibition of aggregation is 13.5% (inactive). In addition, the values for the nuclei count in test [2] and in test [3] were 97% and 81.4%, respectively. Besides, the fluorescence slope in test [4] was -0.611 (inactive); in test [6], 0.00778 (inactive). For the same compound, the NADPH fluorescence slope in test [5] is -3.6e-05 (inactive).

Consider `CC(O)CN(Cc1cccc(Cl)c1)CC(C)O` (centres undefined), for which, in test [1], the cell count came out at 473. Moreover, the inhibition was 0.5% (inactive) in test [1], 10.2% (inactive) in test [3], 18.8% (inactive) in test [7] and 19.5% (inactive) in test [8]. Also, in test [2], the inhibition of aggregation was 1.4% (inactive). For the same compound, the results for the nuclei count in test [2] and in test [3] were 100% and 95.1%, respectively. Also, the values for the fluorescence slope in test [4] and in test [6] were -0.431 (inactive) and 0.00551 (inactive), respectively. Further, in test [5], the NADPH fluorescence slope is 1.1e-05 (inactive).

Turning to `C=CCOc1ccc(/C(O)=C2\C(=O)C(=O)N(CCOC)C2c2cccnc2)cc1` (centres undefined), in test [1], the cell count is 640. Further, the inhibition in test [1] is 3.4% (inactive); in test [3], 4% (inactive); in test [7], 6.88% (inactive); in test [8], 15.7% (inactive). Further, the inhibition of aggregation in test [2] was 14.8% (inactive). Also, the nuclei count amounted to 105% in test [2] and 101% in test [3]. The fluorescence slope in test [4] was -0.336 (inactive); in test [6], 0.00592 (inactive). Moreover, the NADPH fluorescence slope in test [5] is -4.4e-05 (inactive).

For `CC(C)(C)C1=C[C@@H](CO)C[C@@H](CO)C1`, in test [1], the cell count was 734. Besides, the inhibition in test [1] is -3.5% (inactive); in test [3] it was -25.8% (inactive); in test [7], 10.7% (inactive); in test [8] it was 23.8% (inactive). The inhibition of aggregation in test [2] was -19.6% (inactive). In addition, the nuclei count in test [2] amounted to 103%; in test [3], 138%. The results for the fluorescence slope in test [4] and in test [6] were -0.391 (inactive) and 0.00843 (inactive), respectively. In addition, the NADPH fluorescence slope in test [5] is -0.000123 (inactive).

On to `Cn1c(=O)cc(OCC(=O)N2CCN(c3cccc(C(F)(F)F)c3)CC2)c2ccccc21`, for which, in test [1], the cell count stood at 377. In addition, the inhibition was -8.3% (inactive) in test [1], -12.8% (inactive) in test [3], 13.7% (inactive) in test [7] and 15.2% (inactive) in test [8]. For the same compound, the inhibition of aggregation in test [2] is -13.4% (inactive). Also, the figures for the nuclei count in test [2] and in test [3] were 118% and 113%, respectively. For the same compound, the fluorescence slope is -0.426 (inactive) in test [4] and 0.00701 (inactive) in test [6]. Also, in test [5], the NADPH fluorescence slope is 6.8e-05 (inactive).

As to `Nc1nc(-c2ccccc2Br)cs1`, the cell count in test [1] was 392. Besides, the inhibition was 4.7% (inactive) in test [1], -133% (inactive) in test [3], -14.5% (inactive) in test [7] and -27% (inactive) in test [8]. Further, the inhibition of aggregation in test [2] is -8.3% (inactive). Also, the nuclei count in test [2] came to 110%; in test [3], 119%. Also, the fluorescence slope in test [4] is -0.574 (inactive); in test [6], 0.00573 (inactive). In test [5], the NADPH fluorescence slope was -1.6e-05 (inactive).

As to `CCCc1[nH]nc2c1C(c1cccc(OC(=O)c3ccco3)c1)C(C#N)=C(N)O2` (centres undefined), in test [1], the cell count came out at 687. The inhibition was -27.1% (inactive) in test [1], 35.2% (inactive) in test [3], 9.57% (inactive) in test [7] and 18% (inactive) in test [8]. In test [2], the inhibition of aggregation was -11.9% (inactive). The nuclei count in test [2] came out at 105%; in test [3], 96.7%. Also, the figures for the fluorescence slope in test [4] and in test [6] were -0.471 (inactive) and 0.00951 (inactive), respectively. Also, in test [5], the NADPH fluorescence slope was -8.2e-06 (inactive).

With `CC(=O)N1CCc2cc(S(=O)(=O)CCC(=O)N3CCN(C(=O)c4ccco4)CC3)ccc21`, in test [1], the cell count turned out to be 519. Further, the inhibition in test [1] was 2.2% (inactive); in test [3] it was -51.9% (inactive); in test [7], 12.3% (inactive); in test [8] it was 17.8% (inactive). In addition, the inhibition of aggregation in test [2] was 7.5% (inactive). Moreover, the nuclei count in test [2] came out at 105%; in test [3] it was 116%. Moreover, the fluorescence slope in test [4] was -0.413 (inactive); in test [6], 0.00737 (inactive). The NADPH fluorescence slope in test [5] was -4e-05 (inactive).

For `Cc1ccc2c(COn3nnc4ccc(S(=O)(=O)N(C)C)cc43)cc(=O)oc2c1C`, the cell count in test [1] was found to be 702. Moreover, the inhibition in test [1] was 5.3% (inactive); in test [3] it was 30.2% (inactive); in test [7], -1.62% (inactive); in test [8], 10.1% (inactive). Further, the inhibition of aggregation in test [2] is 16.4% (inactive). The results for the nuclei count in test [2] and in test [3] were 96.2% and 94.7%, respectively. Also, the fluorescence slope in test [4] was -0.543 (inactive); in test [6] it was 0.00895 (inactive). Moreover, in test [5], the NADPH fluorescence slope was -6.4e-05 (inactive).

Turning to `CCSc1nnc(NC(=O)c2ccc(C)o2)s1`, in test [1], the cell count was 603. In addition, the inhibition in test [1] is -10.7% (inactive); in test [3] it was 11.4% (inactive); in test [7], -41.5% (inactive); in test [8], -89% (inactive). In test [2], the inhibition of aggregation is 21.1% (inactive). Moreover, the nuclei count in test [2] and in test [3] was 96.3% throughout. For the same compound, the results for the fluorescence slope in test [4] and in test [6] were -0.531 (inactive) and 0.00557 (inactive), respectively. In test [5], the NADPH fluorescence slope was -4e-05 (inactive).

As to `Cc1ccc(-n2ncc3c(Nc4c(C)n(C)n(-c5ccccc5)c4=O)ncnc32)c(C)c1`, in test [1], the cell count was determined as 443. In addition, the inhibition in test [1] was 9.3% (inactive); in test [3], -81.8% (inactive); in test [7], 13.9% (inactive); in test [8], 12.5% (inactive). The inhibition of aggregation in test [2] is 6.8% (inactive). The results for the nuclei count in test [2] and in test [3] were 96.6% and 120%, respectively. For the same compound, the fluorescence slope in test [4] was -0.538 (inactive); in test [6], 0.0045 (inactive). In addition, in test [5], the NADPH fluorescence slope is -2.2e-05 (inactive).

With `COC(=O)COc1ccc(S(=O)(=O)NCCC2=CCCCC2)cc1`, the cell count in test [1] was found to be 515. The inhibition in test [1] was -0.5% (inactive); in test [3] it was -31.4% (inactive); in test [7] it was 15.8% (inactive); in test [8], 20.7% (inactive). In addition, the inhibition of aggregation in test [2] was 29% (inactive). Also, the nuclei count in test [2] is 79.1%; in test [3], 107%. In addition, the fluorescence slope in test [4] is -0.544 (inactive); in test [6], 0.00377 (inactive). Also, the NADPH fluorescence slope in test [5] was -2.1e-05 (inactive).

On to `Cc1ccc(C2C(C#N)=C(N)Oc3cc4c(cc32)OCO4)cc1` (centres undefined), for which, in test [1], the cell count is 373. In addition, the inhibition is -5.8% (inactive) in test [1], 22.1% (inactive) in test [3], 24.6% (inactive) in test [7] and 45.5% (inactive) in test [8]. Moreover, the inhibition of aggregation in test [2] was 32.6% (inactive). In addition, the nuclei count came out at 69.9% in test [2] and 104% in test [3]. In addition, the fluorescence slope in test [4] was -0.541 (inactive); in test [6] it was 0.00467 (inactive). The NADPH fluorescence slope in test [5] is -3.6e-05 (inactive).

Take `CC(=O)Nc1ccc(Cl)c(C(N)=O)c1`: the cell count in test [1] is 445. The inhibition in test [1] was -0.6% (inactive); in test [3], -97.8% (inactive); in test [7], 19.4% (inactive); in test [8], 23.4% (inactive). For the same compound, the inhibition of aggregation in test [2] was -12.1% (inactive). Also, the nuclei count in test [2] was found to be 94.4%; in test [3], 113%. For the same compound, the fluorescence slope in test [4] is -0.581 (inactive); in test [6] it was 0.00404 (inactive). In test [5], the NADPH fluorescence slope was -7.9e-05 (inactive).
